This note sets out measurements from ChEMBL document CHEMBL3826935, “Synthesis and Pharmacology of (Pyridin-2-yl)methanol Derivatives as Novel and Selective Transient Receptor Potential Vanilloid 3 Antagonists” (J Med Chem, 2016).

A word on the Cmax: it is the highest concentration seen after dosing. As usually defined, the AUC(0-t) is exposure summed from dosing to a finite time, without extrapolation to infinity. Higher therefore signals more exposure. The term bioavailability denotes dose-corrected exposure relative to a reference, in per cent. One may read the IC50 as the concentration that gives 50% inhibition. Usually Kb stands for the affinity of an antagonist, worked out from how it opposes an agonist.

Data set [1] concerns Rattus norvegicus. In words: Unbound AUC(0 to 8 hrs) in rat at 2 mg/kg, po. The class given is ADME, organism-based. The note with it: in vivo. Summed up:
(§1)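 Rat pharmacokinetics: iv dose 1 mg/kg; po dose 1 or 2 mg/kg depending on compound. AUC taken over 0–8 h. Unbound parameters calculated using plasma free fraction.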

Data set [2] concerns Rattus norvegicus. In words: Toxicity in Sprague-Dawley rat reserpine model of central pain assessed as behavioral changes at 10 to 100 mg/kg, po. The class given is organism-based. The note with it: in vivo.
A short description of data set [3]: Total plasma clearance in rat at 1 mg/kg, iv. The class given is ADME, organism-based. Summed up:
as §1

For data set [4], the target named is T1, Nuclear receptor subfamily 1 group I member 2 (Homo sapiens, UniProt O75469).
T1 sequence (O75469 whole entry): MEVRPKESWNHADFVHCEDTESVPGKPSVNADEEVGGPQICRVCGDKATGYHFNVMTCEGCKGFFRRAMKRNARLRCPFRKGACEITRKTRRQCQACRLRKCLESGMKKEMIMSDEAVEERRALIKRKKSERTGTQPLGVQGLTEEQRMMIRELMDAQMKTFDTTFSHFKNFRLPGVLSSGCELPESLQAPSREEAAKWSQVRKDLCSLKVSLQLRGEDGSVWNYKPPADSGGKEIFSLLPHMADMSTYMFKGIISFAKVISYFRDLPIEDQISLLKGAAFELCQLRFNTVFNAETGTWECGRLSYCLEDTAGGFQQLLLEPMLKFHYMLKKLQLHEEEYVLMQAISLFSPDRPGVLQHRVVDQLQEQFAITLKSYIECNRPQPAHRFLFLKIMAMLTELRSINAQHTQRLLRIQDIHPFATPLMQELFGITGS
In words: Activation of human PXR. The class given is ADME. The note with it: human.

Data set [5] relates to Liver microsome. In words: Unbound intrinsic clearance in human liver microsomes after 5 hrs by LC-MS/MS analysis. The class given is ADME. Summed up: (§2)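 Microsomal stability run in an automated high-throughput plate format. Intrinsic clearance corrected for nonspecific microsomal binding using measured unbound fraction (fu,mic), reported as unbound Clint in L/h/kg.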
Background: Liver microsomes are a subcellular fraction often used to study metabolism.

A short description of data set [6]: Cmax in rat at 1 mg/kg, iv or 2 mg/kg, po. The class given is ADME, organism-based. The note with it: in vivo. Summed up: as §1
Data set [7] relates to Liver microsome. In words: Unbound intrinsic clearance in rat liver microsomes after 5 hrs by LC-MS/MS analysis. The class given is ADME. Summed up:
as §2

Data set [8] can be described thus: […] plasma clearance in rat at 1 mg/kg, iv. The class given is ADME, organism-based. The conditions noted are these: read-out: CL free (converted). Summed up: as §1
Data set [9] can be described thus: AUC(0 to 8 hrs) in rat at 2 mg/kg, po. The note with it: in vivo. More on the design: time < 6 hr, dose 2 mg/kg, route oral. The class given is ADME, organism-based. Summed up:
as §1

For data set [10], the species on record is Rattus norvegicus. The data set is described as follows: Cardiotoxicity in rat assessed as increase in cardiac contractility at plasma concentration of 4.7 ug/ml. The class given is toxicity, organism-based.
Data set [11] is described as follows: Ratio of drug level in plasma to brain in Sprague-Dawley rat. The class given is ADME, cell-free. The conditions noted are these: in vivo.
The test system of data set [12] is Rattus norvegicus. The data set is described as follows: Toxicity in sciatic nerve ligation Sprague-Dawley rat model of neuropathic pain assessed as overt impairments at 10 to 100 mg/kg, po. The class given is organism-based. The conditions noted are these: in vivo.
In data set [13] the target is Sodium channel protein type 9 subunit alpha (Homo sapiens) (UniProt Q15858). The data set is described as follows: Binding affinity to Nav1.7 (unknown origin) at 10 uM. Summed up:
(§3)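 Selectivity screen at 10 µM across CEREP and internal target panels. Readout is percent binding, with 50% as the threshold.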

In data set [14] the target is Voltage-gated inwardly rectifying potassium channel KCNH2 (Homo sapiens, UniProt Q12809). In words: Binding affinity to human ERG at 10 uM. Summed up:
as §3

Data set [15] can be described thus: Oral bioavailability in rat at 2 mg/kg. The conditions noted are these: in vivo. The class given is ADME, organism-based. Summed up: as §1
Data set [16] concerns Rattus norvegicus. In words: Toxicity in chronic constriction injury Sprague-Dawley rat model of neuropathic pain assessed as overt impairments at 10 to 100 mg/kg, po. The class given is organism-based. The conditions noted are these: in vivo.
The species entered for data set [17] is Rattus norvegicus. In words: Cardiotoxicity in rat assessed as increase in mean arterial pressure. The class given is toxicity, organism-based, Artery. The note with it: in vivo.
A short description of data set [18]: Volume of distribution at steady state in rat at 1 mg/kg, iv or 2 mg/kg, po. The class given is ADME, organism-based. The note with it: in vivo, read-out: Vdss. Summed up:
as §1

Data set [19] has as its target T2, Transient receptor potential cation channel subfamily V member 3 (Homo sapiens, UniProt Q8NET8).
T2 sequence (Q8NET8 whole entry): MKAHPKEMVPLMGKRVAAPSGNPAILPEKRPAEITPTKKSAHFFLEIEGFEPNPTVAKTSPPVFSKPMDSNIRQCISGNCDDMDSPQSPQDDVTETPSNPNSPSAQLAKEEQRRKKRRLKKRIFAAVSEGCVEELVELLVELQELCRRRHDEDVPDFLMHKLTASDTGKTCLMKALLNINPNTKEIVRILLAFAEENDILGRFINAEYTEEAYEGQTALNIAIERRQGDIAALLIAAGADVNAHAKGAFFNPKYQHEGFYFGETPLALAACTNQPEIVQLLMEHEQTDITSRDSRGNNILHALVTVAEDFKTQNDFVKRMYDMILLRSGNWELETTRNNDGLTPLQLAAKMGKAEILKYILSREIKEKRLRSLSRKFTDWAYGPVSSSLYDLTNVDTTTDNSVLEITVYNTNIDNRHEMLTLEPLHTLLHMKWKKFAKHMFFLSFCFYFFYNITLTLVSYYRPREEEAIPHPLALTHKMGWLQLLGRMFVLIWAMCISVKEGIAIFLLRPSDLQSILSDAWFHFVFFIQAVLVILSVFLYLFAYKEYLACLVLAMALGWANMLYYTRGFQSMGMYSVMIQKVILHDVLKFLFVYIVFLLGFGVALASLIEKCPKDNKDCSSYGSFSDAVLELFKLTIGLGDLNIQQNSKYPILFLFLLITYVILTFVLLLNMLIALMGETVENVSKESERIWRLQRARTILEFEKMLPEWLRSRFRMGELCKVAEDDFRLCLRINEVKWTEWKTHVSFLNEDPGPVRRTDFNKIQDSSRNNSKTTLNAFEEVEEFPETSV
The data set is described as follows: (§4) Antagonist activity at human TRPV3 expressed in recombinant HEK293 cells assessed as inhibition of 2-APB induced calcium flux by FLIPR analysis. The class given is cell-based. Summed up: (§5)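 HEK293 cells stably expressing human TRPV3 (I25V variant), plated the day before in DMEM + 10% FBS at 37 °C, 5% CO2. Calcium 4 dye loaded in Ca/Mg-free HEPES D-PBS pH 7.4 for 1–2 h at room temperature. Compound dilutions added with 3 min baseline, then 2-APB at 60 µM final; Ca2+ flux read 3 min on FLIPR. Kb from at least duplicates, averaged across independent runs.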

The target of data set [20] is T3, Transient receptor potential cation channel subfamily V member 3 (Homo sapiens) (UniProt Q8NET8).
T3 sequence (whole entry): T2 sequence (Q8NET8 whole entry)
Described as §4. The class given is cell-based. Summed up: as §5

Data set [21] deals with Voltage-dependent N-type calcium channel subunit alpha-1B (Homo sapiens) (UniProt Q00975). The data set is described as follows: Binding affinity to Cav2.2 (unknown origin) at 10 uM. Summed up: as §3
Data set [22] concerns Rattus norvegicus. In words: Antiallodynic activity in po dosed chronic constriction injury Sprague-Dawley rat model of neuropathic pain assessed as attenuation of mechanical allodynia induced by von Frey hair stimulation to the ipsilateral hind paw. The class given is functional, organism-based. Summed up: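 Rat neuropathic pain models dosed orally. Mechanical allodynia measured by von Frey stimulation of the injured ipsilateral paw, with a 15 g threshold taken as maximal possible effect and results expressed as %MPE. Vehicle 10% DMSO in PEG; n = 6 per group.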

The target in data set [23] is T3, Transient receptor potential cation channel subfamily V member 3 (Homo sapiens). The data set is described as follows: Antagonist activity at human TRPV3 expressed in recombinant HEK293 cells assessed as free plasma level adjusted concentration for inhibition of 2-APB induced calcium flux by FLIPR analysis. The class given is cell-based. Summed up:
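FLIPR Kb from the 2-APB (60 µM final) Ca2+ flux assay in human TRPV3 HEK293 cells, converted to an unbound value using the measured free fraction in plasma.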
In general terms: Calcium flux is commonly read through the fluorescence of an indicator in the cells.

Chain of Sodium channel protein type 9 subunit alpha (Homo sapiens) (Q15858 whole entry, looked up): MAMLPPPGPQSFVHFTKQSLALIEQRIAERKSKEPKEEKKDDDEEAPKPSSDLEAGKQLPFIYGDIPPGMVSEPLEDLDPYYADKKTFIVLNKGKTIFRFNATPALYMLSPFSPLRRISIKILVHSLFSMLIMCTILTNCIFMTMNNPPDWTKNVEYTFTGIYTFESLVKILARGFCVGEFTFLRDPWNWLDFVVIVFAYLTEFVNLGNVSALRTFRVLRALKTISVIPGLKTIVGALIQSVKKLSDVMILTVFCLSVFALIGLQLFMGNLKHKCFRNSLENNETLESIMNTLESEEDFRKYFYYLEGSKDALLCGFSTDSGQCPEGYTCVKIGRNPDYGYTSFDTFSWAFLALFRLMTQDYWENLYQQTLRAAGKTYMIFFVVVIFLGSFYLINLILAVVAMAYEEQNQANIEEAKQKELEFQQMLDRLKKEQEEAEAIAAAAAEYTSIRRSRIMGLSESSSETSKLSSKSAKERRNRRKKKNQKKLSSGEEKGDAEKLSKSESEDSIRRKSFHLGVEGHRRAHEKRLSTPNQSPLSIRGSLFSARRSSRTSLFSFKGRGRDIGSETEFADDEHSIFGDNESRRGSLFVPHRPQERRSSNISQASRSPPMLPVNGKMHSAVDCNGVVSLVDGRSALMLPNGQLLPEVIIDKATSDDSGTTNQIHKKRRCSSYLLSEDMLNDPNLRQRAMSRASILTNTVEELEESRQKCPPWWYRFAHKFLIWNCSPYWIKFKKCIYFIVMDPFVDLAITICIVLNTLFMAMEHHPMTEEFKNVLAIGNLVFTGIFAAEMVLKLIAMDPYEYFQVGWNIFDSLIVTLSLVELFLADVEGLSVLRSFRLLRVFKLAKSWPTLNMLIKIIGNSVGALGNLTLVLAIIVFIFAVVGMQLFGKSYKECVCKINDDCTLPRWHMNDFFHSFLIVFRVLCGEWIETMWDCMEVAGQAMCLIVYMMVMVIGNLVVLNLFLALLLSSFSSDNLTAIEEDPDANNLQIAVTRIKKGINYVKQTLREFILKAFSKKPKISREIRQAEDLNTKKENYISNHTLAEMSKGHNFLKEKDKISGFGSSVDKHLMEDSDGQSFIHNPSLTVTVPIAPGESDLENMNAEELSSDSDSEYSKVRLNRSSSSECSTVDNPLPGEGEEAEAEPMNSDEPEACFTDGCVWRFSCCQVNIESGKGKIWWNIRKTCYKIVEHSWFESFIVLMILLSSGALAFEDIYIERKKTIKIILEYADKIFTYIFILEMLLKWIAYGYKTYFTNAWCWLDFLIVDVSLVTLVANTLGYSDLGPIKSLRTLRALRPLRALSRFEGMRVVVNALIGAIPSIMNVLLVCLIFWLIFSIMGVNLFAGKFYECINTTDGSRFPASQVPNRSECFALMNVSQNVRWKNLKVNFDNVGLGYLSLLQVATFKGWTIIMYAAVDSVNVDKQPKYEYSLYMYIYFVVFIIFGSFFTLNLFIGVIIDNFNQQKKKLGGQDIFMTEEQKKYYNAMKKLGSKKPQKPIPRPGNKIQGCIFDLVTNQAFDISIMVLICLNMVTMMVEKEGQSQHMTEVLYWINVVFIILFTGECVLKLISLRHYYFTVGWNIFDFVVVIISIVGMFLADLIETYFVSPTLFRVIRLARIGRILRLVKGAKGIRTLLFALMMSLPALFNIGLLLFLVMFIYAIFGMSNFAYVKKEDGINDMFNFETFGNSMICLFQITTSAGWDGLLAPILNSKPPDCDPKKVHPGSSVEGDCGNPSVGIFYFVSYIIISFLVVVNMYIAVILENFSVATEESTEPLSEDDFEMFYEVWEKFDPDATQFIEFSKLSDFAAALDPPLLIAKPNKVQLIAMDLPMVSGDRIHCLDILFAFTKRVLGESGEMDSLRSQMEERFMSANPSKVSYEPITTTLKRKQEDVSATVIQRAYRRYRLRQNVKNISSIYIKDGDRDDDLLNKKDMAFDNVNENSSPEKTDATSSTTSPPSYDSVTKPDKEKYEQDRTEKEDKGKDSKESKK
Chain of Voltage-gated inwardly rectifying potassium channel KCNH2 (Q12809 whole entry): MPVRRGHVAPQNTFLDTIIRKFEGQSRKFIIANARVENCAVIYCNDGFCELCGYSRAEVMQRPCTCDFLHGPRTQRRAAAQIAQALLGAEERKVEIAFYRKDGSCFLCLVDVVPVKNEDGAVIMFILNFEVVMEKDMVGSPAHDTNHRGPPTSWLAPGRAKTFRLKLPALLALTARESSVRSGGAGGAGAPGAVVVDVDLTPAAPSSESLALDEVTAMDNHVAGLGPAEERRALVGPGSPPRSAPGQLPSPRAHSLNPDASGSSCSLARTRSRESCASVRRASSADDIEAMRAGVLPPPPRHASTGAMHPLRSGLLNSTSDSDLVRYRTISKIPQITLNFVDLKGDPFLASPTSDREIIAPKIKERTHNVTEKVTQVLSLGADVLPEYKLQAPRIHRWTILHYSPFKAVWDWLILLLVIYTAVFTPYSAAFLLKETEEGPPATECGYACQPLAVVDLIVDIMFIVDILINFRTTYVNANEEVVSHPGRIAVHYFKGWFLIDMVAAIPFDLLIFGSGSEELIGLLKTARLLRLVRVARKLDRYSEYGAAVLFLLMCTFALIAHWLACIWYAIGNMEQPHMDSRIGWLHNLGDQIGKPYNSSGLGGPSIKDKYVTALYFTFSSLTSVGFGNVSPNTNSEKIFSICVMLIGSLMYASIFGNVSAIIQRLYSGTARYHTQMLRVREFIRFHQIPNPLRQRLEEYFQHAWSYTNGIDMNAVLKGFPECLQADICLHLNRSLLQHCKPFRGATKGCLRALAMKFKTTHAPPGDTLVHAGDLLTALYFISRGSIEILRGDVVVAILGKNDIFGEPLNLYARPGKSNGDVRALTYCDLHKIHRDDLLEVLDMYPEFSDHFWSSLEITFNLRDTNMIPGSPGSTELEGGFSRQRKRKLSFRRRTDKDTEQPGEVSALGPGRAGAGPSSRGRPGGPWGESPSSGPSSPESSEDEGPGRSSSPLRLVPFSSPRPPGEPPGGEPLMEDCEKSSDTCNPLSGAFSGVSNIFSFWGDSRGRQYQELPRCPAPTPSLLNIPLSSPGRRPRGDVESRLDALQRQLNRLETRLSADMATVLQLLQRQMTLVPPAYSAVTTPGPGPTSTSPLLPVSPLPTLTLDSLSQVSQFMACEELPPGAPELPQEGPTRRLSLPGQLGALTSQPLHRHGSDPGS

`C[C@]1(O)C[C@](c2cc(C(F)(F)F)ccn2)([C@H](O)c2ccccn2)C1` (mixture of isomers) showed a fAUC in the data set on Rattus norvegicus [1] of 240 ng·h/mL. In addition, the Activity entry with Rattus norvegicus [2] was “Non-toxic”; in [4] it was “Not Active”; in the data set filed under Rattus norvegicus [10], “Non-toxic”; in the data set with Rattus norvegicus [12], “Non-toxic”; in data set [13], under 50%; in [14] it was under 50%. The Activity result in the data set with Rattus norvegicus [16] is “Non-toxic”; in the data set listed under Rattus norvegicus [17], “Non-toxic”; in data set [21], under 50%; in the data set with Rattus norvegicus [22], “Dose-dependent effect”. The figures for the clearance in data set [3] and in [8] were 26.7 mL/min/kg and 41.7 mL/min/kg, respectively. For the same compound, the CL free was 33 mL/min/kg with Liver microsome [5] and 100 mL/min/kg in the data set with Liver microsome [7]. For the same compound, the peak level in data set [6] (Cmax) was 190 ng/mL. The same compound had an AUC(0-t) at 6 h in data set [9] of 380 ng·h/mL. Moreover, the Ratio in data set [11] came out at 1. Moreover, the bioavailability in data set [15] worked out at 26%. For the same compound, the Vd in [18] was determined as 1.4 L/kg. For the same compound, the IC50 in data set [19] stood at 930 nM. Also, the antagonist dissociation constant (Kb) in [20] stood at 560 nM; in data set [23] it was 620 nM. The EC50 in the data set with Rattus norvegicus [22] came out at 11 µmol.
